Measured values taken from ChEMBL document CHEMBL3091460, “Synthesis of combretastatin A-4 O-alkyl derivatives and evaluation of their cytotoxic, antiangiogenic and antitelomerase activity” (Bioorg Med Chem, 2013).

What was measured:
[1] = test system: MCF7; test: Cytotoxicity against human MCF7 cells assessed as growth inhibition after 3 days by MTT assay; assay type: functional, cell-based; settings: MCF7, 72 h
Summary of the method: (§1)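 5 × 10³ cells per well (HT-29, MCF-7 or HEK-293) exposed for 3 days at 37 °C, 5% CO2, humidified. MTT (5 mg/ml in PBS) added for a further 4 h at 37 °C. Formazan dissolved in 0.04 N HCl/2-propanol and read at 550 nm. Run in triplicate. IC50 taken as the concentration giving 50% growth inhibition.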

[2] = Selectivity ratio of IC50 for HEK293 cells to IC50 for human HT-29 cells; assay type: ADME, cell-based; settings: HEK293 cells versus HT-29 cells, read-out: Ratio IC50
[3] = Selectivity ratio of IC50 for HEK293 cells to IC50 for human MCF7 cells; assay type: ADME, cell-based; settings: HEK293 cells versus MCF7 cells, read-out: Ratio IC50
[4] = test system: HT-29; test: Antiangiogenic activity in human HT-29 cells assessed as inhibition of VEGF production at < IC50 after 72 hrs by ELISA relative to control; values are per cent of control
[5] = test system: HEK293; test: Cytotoxicity against HEK293 cells assessed as growth inhibition after 3 days by MTT assay; assay type: cell-based; settings: Homo sapiens, HEK293, 72 h; summary of the method: as §1
[6] = test system: HT-29; test: Cytotoxicity against human HT-29 cells assessed as growth inhibition after 3 days by MTT assay; assay type: functional, cell-based; settings: HT-29, 72 h; summary of the method: as §1
[7] = test system: HT-29; test: Antiangiogenic activity in human HT-29 cells assessed as inhibition of VEGF mRNA expression at < IC50 after 48 hrs by RT-PCR analysis relative to control; values are per cent of control
[8] = test system: HT-29; test: Inhibition of TERT mRNA expression in human HT-29 cells after 48 hrs by RT-PCR analysis relative to control; assay type: functional
Summary of the method: (§2)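 HT-29 cells grown to 70–80% confluence and serum-starved 24 h, then treated in DMSO for 48 h. Total RNA extracted, converted to cDNA and PCR-amplified with gene-specific primers. PCR cycles were VEGF 94 °C 30 s/58 °C 1 min/72 °C 1 min 50 s; hTERT 94 °C 1 min/57 °C 1 min/72 °C 1 min 30 s; c-Myc as VEGF. Agarose gel bands quantified by densitometry and normalized to β-actin. DMSO control set to 100%. At least three measurements per case, mean ± SEM, one-sample t-test.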

[9] = test system: HT-29; test: Inhibition of c-myc mRNA expression in human HT-29 cells after 48 hrs by RT-PCR analysis relative to control; assay type: functional; summary of the method: as §2

| Structure (SMILES) | IC50 [1] | selectivity ratio [2] | selectivity ratio [3] | level, % of control [4] | IC50 [5] | IC50 [6] | level, % of control [7] | inhibition (INH) [8] | inhibition (INH) [9] |
| --- | --- | --- | --- | --- | --- | --- | --- | --- | --- |
| COc1ccc(/C=C/CCCOc2cc(/C=C\c3cc(OC)c(OC)c(OC)c3)ccc2OC)cc1 | 16 µM | 1.9 | 5.5 | 50% | 88 µM | 47 µM | – | – | – |
| C=CCOc1cc(/C=C\c2cc(OC)c(OC)c(OC)c2)ccc1OC | 12 µM | 1.5 | 3.6 | 51% | 43.5 µM | 29 µM | – | – | – |
| C/C=C/COc1cc(/C=C\c2cc(OC)c(OC)c(OC)c2)ccc1OC | 5.4 µM | 0.8 | 25 | 44% | 135 µM | 161 µM | 69% | 96% | 92% |
| COc1ccc(/C=C\c2cc(OC)c(OC)c(OC)c2)cc1OCc1ccccc1 | 59 µM | 0.4 | 0.3 | 79% | 15 µM | 39 µM | – | – | – |
| COc1ccc(COc2cc(/C=C\c3cc(OC)c(OC)c(OC)c3)ccc2OC)cc1 | 48 µM | 1.4 | 1.3 | 57% | 64 µM | 47 µM | – | – | – |
| COc1ccc(/C=C\c2cc(OC)c(OC)c(OC)c2)cc1OCc1ccc(Br)cc1 | 29 µM | 0.4 | 1.6 | 99% | 45 µM | 108 µM | – | – | – |
| COc1ccccc1/C=C/CCCOc1cc(/C=C\c2cc(OC)c(OC)c(OC)c2)ccc1OC | 21 µM | > 4.6 | > 19 | 52% | > 400 µM | 86 µM | – | – | – |
| COc1cccc(/C=C/CCCOc2cc(/C=C\c3cc(OC)c(OC)c(OC)c3)ccc2OC)c1 | 41 µM | 1.6 | 1 | 38% | 39 µM | 25 µM | 97% | 63% | 60% |
| COCOc1ccccc1/C=C/CCCOc1cc(/C=C\c2cc(OC)c(OC)c(OC)c2)ccc1OC | 4.4 µM | 11 | 24.1 | 42% | 106 µM | 9.6 µM | 80% | 76% | 75% |
| COCOc1cccc(/C=C/CCCOc2cc(/C=C\c3cc(OC)c(OC)c(OC)c3)ccc2OC)c1 | 8 µM | 0.5 | 3.7 | 51% | 30 µM | 59 µM | 90% | 79% | 72% |
| COCOc1ccc(/C=C/CCCOc2cc(/C=C\c3cc(OC)c(OC)c(OC)c3)ccc2OC)cc1 | 42 µM | 3.6 | 0.6 | 51% | 25 µM | 7 µM | 66% | 60% | 58% |
| COc1ccc(/C=C\c2cc(OC)c(OC)c(OC)c2)cc1OCCC/C=C/c1ccc(F)cc1 | 16 µM | 1.2 | 7.2 | 57% | 115 µM | 98 µM | – | – | – |
| COc1ccc(/C=C\c2cc(OC)c(OC)c(OC)c2)cc1OCCC/C=C/c1ccc(Cl)cc1 | 40 µM | 6.2 | 2.8 | 60% | 111 µM | 18 µM | – | – | – |
| COc1ccc(/C=C\c2cc(OC)c(OC)c(OC)c2)cc1OCCC/C=C/c1ccc(Br)cc1 | 37 µM | 5 | 1.5 | 48% | 55 µM | 11 µM | 73% | 39% | 35% |
| COc1ccc(/C=C\c2cc(OC)c(OC)c(OC)c2)cc1O [COMBRETASTATIN A4] | 1 µM | 5.9 | 25 | 47% | 25 µM | 4.2 µM | 91% | 74% | 99% |
